Assay results: ChEMBL document CHEMBL1687827, “Profiling the Aspergillus fumigatus proteome in response to caspofungin” (2011)
Active and inactive are the calls of the source. No cut-off for these calls is given here.

Assays:
Aspergillus fumigatus [1] = assay: Induction of change in hypothetical gene locus AFUA_6G06840 expression in drug-susceptible Aspergillus fumigatus KU80 delta-akuB at 0.12 ug/ml after 48 hrs in YPD medium by microarray analysis relative to control; type: functional
In short: (§1)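 Mycelia grown from 1 × 10⁵ conidia/ml in YPD at 37°C, 225 rpm, with or without 0.12 μg/ml caspofungin. Total RNA extracted, DNase-treated; 2 μg labelled per TIGR SOP M007 for whole-genome array hybridization. Three independent experiments with dye flip (6 replicates); >2-fold change deemed significant.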

Aspergillus fumigatus [2] = assay: Induction of change in conserved hypothetical gene locus AFUA_5G03010 expression in drug-susceptible Aspergillus fumigatus KU80 delta-akuB at 0.12 ug/ml after 24 hrs in YPD medium by microarray analysis relative to control; type: functional
In short: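 Mycelia grown in YPD ± 0.12 μg/ml caspofungin (1 × 10⁵ conidia/ml, 37°C, shaking) and harvested at 24 or 48 h. Total RNA extracted, DNase-treated and quality-checked; 2 μg labelled per TIGR SOP M007 and hybridized to whole-genome arrays. Three independent experiments with dye flip (6 replicates); drug vs untreated fold change.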

Aspergillus fumigatus [3] = assay: Induction of change in ATP citrate lyase, subunit 1, putative protein level in iTRAQ114 labelled secreted fraction of drug-resistant Aspergillus fumigatus EMFR-S678P at 0.12 ug/ml after 24 hrs in YPD medium by MS (MS/MS) analysis relative to control; type: functional
In short: (§2)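 Conidia at 1 × 10⁵/ml were grown at 37°C, shaking at 225 rpm, in YPD with or without 0.12 μg/ml caspofungin for 24 or 48 h. The culture filtrate was kept as the secreted fraction. Mycelia were lysed by French press in HEPES/glycerol/EDTA/PMSF/DTT buffer, and the 5,000 × g pellet was washed to give CW/PM. Proteins were reduced, alkylated and trypsin-digested at 37°C overnight, then iTRAQ-labelled and run by 2D LC-MS/MS. Ratios are the median of unique-peptide ratios, median-normalized, versus the no-drug control.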

Aspergillus fumigatus [4] = assay: Induction of change in mitochondrial hypoxia responsive domain protein level in iTRAQ-118 labelled cell wall fraction of drug-resistant Aspergillus fumigatus EMFR-S678P at 0.12 ug/ml after 48 hrs in YPD medium by MS (MS/MS) analysis relative to control; type: functional; in short: as §2
Aspergillus fumigatus [5] = assay: Antifungal activity against drug-susceptible Aspergillus fumigatus KU80 delta-akuB assessed as change in hyphal morphology by YPD medium; type: functional; conditions: read-out: MEC
In short: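 Broth microdilution per CLSI M38-A2, in triplicate, in YPD broth (2% yeast extract, 4% peptone, 4% dextrose); minimum effective concentration read as the lowest drug concentration giving a significant change in hyphal morphology visible by eye. Caspofungin dissolved in sterile water.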

Aspergillus fumigatus [6] = assay: Induction of change in Ribosomal L28e protein family protein level in iTRAQ114 labelled secreted fraction of drug-susceptible Aspergillus fumigatus KU80 delta-akuB at 0.12 ug/ml after 24 hrs in YPD medium by MS (MS/MS) analysis relative to control; type: functional
In short: (§3)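 Conidia at 1 × 10⁵/ml grown shaking at 37°C in YPD with or without 0.12 μg/ml caspofungin; mycelia filtered at 24 or 48 h. Secreted fraction taken from the filtrate; cell wall/plasma membrane pellet recovered after French-press lysis and a 5,000 × g spin. Proteins trypsin-digested and iTRAQ-labelled, drug vs no-drug channels at each time, then 2D LC-MS/MS. Protein ratio is the median of ratios from uniquely assigned peptides after median normalization.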

Aspergillus fumigatus [7] = assay: Induction of change in alanine aminotransferase, putative protein level in iTRAQ-116 labelled secreted fraction of drug-resistant Aspergillus fumigatus EMFR-S678P at 0.12 ug/ml after 48 hrs in YPD medium by MS (MS/MS) analysis relative to control; type: functional, organism-based; in short: as §2
Aspergillus fumigatus [8] = assay: Induction of change in ATP citrate lyase, subunit 1, putative protein level in iTRAQ114 labelled secreted fraction of drug-susceptible Aspergillus fumigatus KU80 delta-akuB at 0.12 ug/ml after 24 hrs in YPD medium by MS (MS/MS) analysis relative to control; type: functional; in short: as §3
Aspergillus fumigatus [9] = assay: Induction of change in 14-alpha sterol demethylase Cyp51A protein level in iTRAQ-118 labelled cell wall fraction of drug-resistant Aspergillus fumigatus EMFR-S678P at 0.12 ug/ml after 24 hrs in YPD medium by MS (MS/MS) analysis relative to control; type: functional, organism-based; in short: as §2
Aspergillus fumigatus [10] = assay: Induction of change in aldehyde dehydrogenase, putative protein level in iTRAQ114 labelled secreted fraction of drug-resistant Aspergillus fumigatus EMFR-S678P at 0.12 ug/ml after 24 hrs in YPD medium by MS (MS/MS) analysis relative to control; type: functional; in short: as §2
Aspergillus fumigatus [11] = assay: Induction of change in phosphoglycerate kinase PgkA, putative protein level in iTRAQ-116 labelled secreted fraction of drug-susceptible Aspergillus fumigatus KU80 delta-akuB at 0.12 ug/ml after 48 hrs in YPD medium by MS (MS/MS) analysis relative to control; type: functional
In short: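 Conidia (1 × 10⁵/ml) grown in YPD, 37°C, 225 rpm, ± 0.12 μg/ml caspofungin; filtrate taken as secreted fraction, French-press lysate 5,000 × g pellet as cell wall/plasma membrane. Trypsin digests 8-plex iTRAQ-labelled (drug-free channels as references), pooled, 2D-chromatography, MS/MS. Median-normalized; protein ratio = median of unique-peptide ratios, log2 normalized.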

Aspergillus fumigatus [12] = assay: Induction of change in citrate synthase, eukaryotic protein level in iTRAQ-116 labelled secreted fraction of drug-susceptible Aspergillus fumigatus KU80 delta-akuB at 0.12 ug/ml after 48 hrs in YPD medium by MS (MS/MS) analysis relative to control; type: functional; in short: as §3
Aspergillus fumigatus [13] = assay: Induction of change in ribosomal protein L27a gene expression in drug-susceptible Aspergillus fumigatus KU80 delta-akuB at 0.12 ug/ml after 24 hrs in YPD medium by microarray analysis relative to control; type: functional; in short: as §1

## CC[C@H](C)C[C@H](C)CCCCCCCCC(=O)N[C@H]1C[C@@H](O)[C@@H](NCCN)NC(=O)[C@@H]2[C@@H](O)CCN2C(=O)[C@H]([C@H](O)CCN)NC(=O)[C@H]([C@H](O)[C@@H](O)c2ccc(O)cc2)NC(=O)[C@@H]2C[C@@H](O)CN2C(=O)[C@H]([C@@H](C)O)NC1=O [CASPOFUNGIN]
Aspergillus fumigatus [1]
  fold change (FC): -2.1
Aspergillus fumigatus [2]
  fold change (FC): 5.6
Aspergillus fumigatus [3]
  fold change (FC): -1.07
Aspergillus fumigatus [4]
  fold change (FC): 1.07
Aspergillus fumigatus [5]
  minimal effective concentration: 0.19 µg/mL
Aspergillus fumigatus [6]
  fold change (FC): -1.6
Aspergillus fumigatus [7]
  Activity: inactive
Aspergillus fumigatus [8]
  fold change (FC): 3.2
Aspergillus fumigatus [9]
  Activity: inactive
Aspergillus fumigatus [10]
  fold change (FC): 1.62
Aspergillus fumigatus [11]
  fold change (FC): -2.8
Aspergillus fumigatus [12]
  fold change (FC): -1.6
Aspergillus fumigatus [13]
  fold change (FC): 3.6
